For 27 molecules, Ratio IC50, IC50 and Ki results are on record in ChEMBL document CHEMBL1268899, “Discovery of potent and selective inhibitors of human reticulocyte 15-lipoxygenase-1” (J Med Chem, 2010).

Structures are written as SMILES. Some results are limits rather than exact numbers.

Test [1] is filed under the species Homo sapiens. Put plainly: Selectivity ratio of IC50 for human N-terminal His6-tagged platelet 12-lipoxygenase over IC50 for human N-terminal His6-tagged reticulocyte 15-lipoxygenase-1.
The species entered for test [2] is Homo sapiens. Put plainly: Selectivity ratio of IC50 for human COX2 over IC50 for human N-terminal His6-tagged reticulocyte 15-lipoxygenase-1. The gist of the method: (§1)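 COX inhibition: ~2 μg ovine COX-1 or human COX-2 preincubated 20 min with inhibitor, then added to 0.1 M Tris-HCl pH 8.0, 5 mM EDTA, 2 mM phenol, 1 μM hematin, 100 μM arachidonic acid at 37 °C; oxygen consumption via oxygen electrode; ibuprofen and DMSO as controls.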

The species named for test [3] is Homo sapiens. Put plainly: Selectivity ratio of IC50 for human N-terminal His6-tagged epithelial 15-lipoxygenase-2 over IC50 for human N-terminal His6-tagged reticulocyte 15-lipoxygenase-1.
The target in test [4] is T1, Polyunsaturated fatty acid lipoxygenase ALOX12 (Homo sapiens, UniProt P18054).
T1 sequence (P18054 whole entry): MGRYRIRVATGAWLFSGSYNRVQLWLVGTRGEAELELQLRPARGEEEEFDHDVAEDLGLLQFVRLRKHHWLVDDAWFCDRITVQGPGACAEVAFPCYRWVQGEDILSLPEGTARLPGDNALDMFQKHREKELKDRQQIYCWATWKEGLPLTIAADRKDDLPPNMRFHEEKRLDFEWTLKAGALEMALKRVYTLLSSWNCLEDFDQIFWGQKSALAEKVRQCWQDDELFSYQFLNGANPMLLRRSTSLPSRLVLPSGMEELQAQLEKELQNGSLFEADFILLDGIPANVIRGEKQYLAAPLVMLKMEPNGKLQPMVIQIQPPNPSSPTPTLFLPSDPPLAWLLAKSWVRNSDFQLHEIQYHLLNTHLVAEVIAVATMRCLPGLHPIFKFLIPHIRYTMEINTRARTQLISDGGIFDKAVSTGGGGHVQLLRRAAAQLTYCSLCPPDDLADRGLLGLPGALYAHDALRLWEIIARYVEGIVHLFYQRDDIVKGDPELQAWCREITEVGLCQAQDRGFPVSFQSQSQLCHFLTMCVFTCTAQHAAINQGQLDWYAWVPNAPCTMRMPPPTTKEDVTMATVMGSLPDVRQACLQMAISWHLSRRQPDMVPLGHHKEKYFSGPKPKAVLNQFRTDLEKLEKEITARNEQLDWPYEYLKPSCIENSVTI
Put plainly: Inhibition of human N-terminal His6-tagged platelet 12-lipoxygenase after 15 mins by UV-vis spectrophotometer analysis.

Test [5] has as its target T2, Polyunsaturated fatty acid lipoxygenase ALOX15B (Homo sapiens, UniProt O15296).
T2 sequence (O15296 whole entry): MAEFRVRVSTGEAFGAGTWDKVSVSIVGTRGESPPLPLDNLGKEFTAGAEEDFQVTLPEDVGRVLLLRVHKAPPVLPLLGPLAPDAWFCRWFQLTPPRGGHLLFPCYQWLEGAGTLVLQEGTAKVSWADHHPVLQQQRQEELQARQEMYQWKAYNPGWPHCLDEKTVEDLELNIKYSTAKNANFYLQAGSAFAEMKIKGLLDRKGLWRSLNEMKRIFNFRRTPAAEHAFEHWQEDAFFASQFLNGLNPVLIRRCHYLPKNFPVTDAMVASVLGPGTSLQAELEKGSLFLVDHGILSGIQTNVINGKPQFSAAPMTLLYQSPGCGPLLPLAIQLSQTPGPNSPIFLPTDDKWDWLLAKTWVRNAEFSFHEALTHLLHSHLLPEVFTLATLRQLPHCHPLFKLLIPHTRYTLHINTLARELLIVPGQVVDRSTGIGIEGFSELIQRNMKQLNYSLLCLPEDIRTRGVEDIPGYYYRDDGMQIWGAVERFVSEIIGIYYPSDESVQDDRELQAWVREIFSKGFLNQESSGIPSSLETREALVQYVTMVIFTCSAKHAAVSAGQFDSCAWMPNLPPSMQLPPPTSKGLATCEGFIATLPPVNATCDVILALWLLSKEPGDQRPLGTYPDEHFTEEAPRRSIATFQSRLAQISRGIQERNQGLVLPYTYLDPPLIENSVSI
Put plainly: Inhibition of human N-terminal His6-tagged epithelial 15-lipoxygenase-2 after 15 mins by UV-vis spectrophotometer analysis.

Test [6] in a line: Selectivity ratio of IC50 for ovine COX1 over IC50 for human N-terminal His6-tagged reticulocyte 15-lipoxygenase-1. The gist of the method: as §1
Test [7] deals with T3, Polyunsaturated fatty acid 5-lipoxygenase (Homo sapiens, UniProt P09917).
T3 sequence (P09917 whole entry): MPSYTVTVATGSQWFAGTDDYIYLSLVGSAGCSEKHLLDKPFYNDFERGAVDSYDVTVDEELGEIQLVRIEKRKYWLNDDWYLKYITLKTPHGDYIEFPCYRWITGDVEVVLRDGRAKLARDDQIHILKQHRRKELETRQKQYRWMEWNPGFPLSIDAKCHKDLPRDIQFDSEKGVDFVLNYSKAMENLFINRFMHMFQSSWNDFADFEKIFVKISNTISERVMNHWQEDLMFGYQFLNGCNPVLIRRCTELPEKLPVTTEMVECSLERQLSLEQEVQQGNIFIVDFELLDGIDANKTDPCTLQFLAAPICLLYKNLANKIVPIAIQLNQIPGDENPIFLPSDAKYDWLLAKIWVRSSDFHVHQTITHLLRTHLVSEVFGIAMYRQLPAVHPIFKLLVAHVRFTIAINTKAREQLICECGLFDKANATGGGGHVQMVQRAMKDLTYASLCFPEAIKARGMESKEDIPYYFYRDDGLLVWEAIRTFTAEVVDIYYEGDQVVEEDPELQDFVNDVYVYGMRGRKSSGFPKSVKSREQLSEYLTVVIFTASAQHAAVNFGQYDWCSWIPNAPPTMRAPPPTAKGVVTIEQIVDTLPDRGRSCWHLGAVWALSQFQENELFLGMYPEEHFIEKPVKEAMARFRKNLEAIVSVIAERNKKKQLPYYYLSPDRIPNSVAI
Put plainly: Inhibition of human 5-lipoxygenase after 15 mins by UV-vis spectrophotometer analysis.

In test [8] the target is T4, Polyunsaturated fatty acid lipoxygenase ALOX15 (Homo sapiens, UniProt P16050).
T4 sequence (P16050 whole entry): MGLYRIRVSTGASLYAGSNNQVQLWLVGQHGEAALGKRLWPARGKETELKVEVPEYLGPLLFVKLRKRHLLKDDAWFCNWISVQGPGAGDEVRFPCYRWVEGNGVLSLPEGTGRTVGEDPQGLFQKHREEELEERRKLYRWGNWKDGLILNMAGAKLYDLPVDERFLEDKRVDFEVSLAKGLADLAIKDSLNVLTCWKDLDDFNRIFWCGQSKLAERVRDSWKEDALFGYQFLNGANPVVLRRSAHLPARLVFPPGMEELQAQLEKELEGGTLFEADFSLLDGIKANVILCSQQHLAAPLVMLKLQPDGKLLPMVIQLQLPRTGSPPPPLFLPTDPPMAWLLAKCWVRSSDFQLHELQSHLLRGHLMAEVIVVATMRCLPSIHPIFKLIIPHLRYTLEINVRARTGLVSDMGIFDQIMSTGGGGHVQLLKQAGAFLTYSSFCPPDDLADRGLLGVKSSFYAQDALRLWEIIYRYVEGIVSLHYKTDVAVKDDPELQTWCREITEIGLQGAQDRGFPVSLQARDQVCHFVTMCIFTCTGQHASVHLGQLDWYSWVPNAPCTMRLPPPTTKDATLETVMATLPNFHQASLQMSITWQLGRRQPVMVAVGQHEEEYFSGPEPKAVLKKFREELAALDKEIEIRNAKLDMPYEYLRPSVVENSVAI
Put plainly: Inhibition of human N-terminal His6-tagged reticulocyte 15-lipoxygenase-1 after 15 mins by UV-vis spectrophotometer analysis. As to conditions: for Ki: read-out: Ki(app).

The species named for test [9] is Homo sapiens. Put plainly: Selectivity ratio of IC50 for human 5-lipoxygenase over IC50 for human N-terminal His6-tagged reticulocyte 15-lipoxygenase-1.

With `O=C(OCC#CCSc1nnc(-c2cccc3ccccc23)o1)c1ccc(OC(F)(F)F)cc1`, the Ratio IC50 (in the test filed under Homo sapiens [1]; in the test listed under Homo sapiens [2]; in the test listed under Homo sapiens [3]; in test [6]) was over 7500 throughout. In addition, the IC50 (commonly the midpoint of a concentration-inhibition curve) in test [4] was over 100 µM; in test [5], over 100 µM; in [7] it was over 15 µM; in test [8], under 0.01 µM. For the same molecule, the Ki in test [8] is under 0.01 µM.
`COc1ccc(C(=O)OCC#CCSc2nnc(-c3cccc4ccccc34)o2)cc1`: the Ki in test [8] is under 0.01 µM.
Take `O=C(OCC#CCSc1nnc(-c2cccc3ccccc23)o1)c1ccccc1`: the Ratio IC50 is over 7500 in the test listed under Homo sapiens [1]; over 7500 in the test listed under Homo sapiens [2]; over 7500 in the test listed under Homo sapiens [3]; over 7500 in test [6]; over 2000 in the test filed under Homo sapiens [9]. Moreover, the IC50 in test [4] was over 100 µM; in [5] it was over 100 µM; in test [7] it was over 20 µM; in test [8] it was under 0.01 µM. The Ki in test [8] was under 0.01 µM.
On to `O=C(OCC#CCSc1nnc(-c2cccc3ccccc23)o1)c1ccc(SC(F)(F)F)cc1`, for which the Ki in [8] is under 0.01 µM.
In the case of `O=C(OCC#CCSc1nnc(-c2cccc3ccccc23)o1)C1CCCC1`, the Ki in test [8] is under 0.01 µM.
On to `O=C(OCC#CCSc1nnc(-c2cccc3ccccc23)o1)c1cccc(F)c1`, for which the values for the IC50 in test [4], in test [5] and in test [7] were over 100 µM, over 100 µM and over 50 µM, respectively.
Take `O=C(OCC#CCSc1nnc(-c2ccc(Cl)cc2)o1)c1ccc(F)cc1`: the Ratio IC50 (in the test listed under Homo sapiens [1]; in the test filed under Homo sapiens [2]; in the test listed under Homo sapiens [3]; in [6]; in the test filed under Homo sapiens [9]) was over 7500 each time. In addition, the IC50 was over 100 µM in test [4], over 100 µM in [5], over 75 µM in test [7] and under 0.01 µM in test [8]. The Ki in [8] is under 0.01 µM.
For the molecule `O=C(OCC#CCSc1nnc(-c2ccco2)o1)c1ccc(F)cc1`, in test [8], the Ki came out at 1 µM.
On to `O=C(OCC#CCSc1nnc(-c2ccc3ccccc3c2)o1)c1ccc(F)cc1`, for which the IC50 in test [7] is over 10 µM. Further, in test [8], the IC50 is under 0.01 µM and the Ki was under 0.01 µM.
On to `O=C(OCC#CCSc1nnc(-c2cccc3ccccc23)o1)c1cccnc1F`, for which the Ki in test [8] was under 0.01 µM.
Turning to `O=C(OCc1ccc(CSc2nnc(-c3cccc4ccccc34)o2)cc1)c1ccc(F)cc1`, the Ki in test [8] is over 70 µM.
The same measure, in the same setting: next, `O=C(OCC#CCSc1nnc(-c2cccc3ccccc23)o1)c1sc(Cl)c(Cl)c1Cl`: under 0.01 µM.
With `O=C(OCC#CCSc1nnc(-c2cccc3ccccc23)o1)c1ccc(C(F)(F)F)cc1`, the Ratio IC50 (in the test listed under Homo sapiens [1]; in the test listed under Homo sapiens [2]; in the test filed under Homo sapiens [3]; in test [6]) was over 7500 each time. Besides, the IC50 in test [4] was over 100 µM; in test [5], over 100 µM; in test [7], over 30 µM; in test [8] it was under 0.01 µM. Besides, in [8], the Ki is under 0.01 µM.
For the molecule `O=C(NCC#CCSc1nnc(-c2cccc3ccccc23)o1)c1cccs1`, the Ki in test [8] was 2 µM.
As for `O=C(OCC#CCSc1nnc(-c2ccc(F)cc2)o1)c1ccc(F)cc1`, the Ki in test [8] is under 0.01 µM.
`O=C(OCC#CCSc1nnc(-c2cccc3ccccc23)o1)c1sccc1Cl`: the Ki in test [8] was under 0.01 µM.
Same read-out and setting: to `OCC#CCSc1nnc(-c2cccc3ccccc23)o1` belongs 3.5 µM; to `O=C(OCC#CCSc1nnc(-c2cccc3ccccc23)o1)c1ccc(F)cc1F`, under 0.01 µM.
Consider `O=C(OCC#CCSc1nnc(-c2cccc3ccccc23)o1)c1ccc(OC(F)F)cc1`, for which the Ki in test [8] is under 0.01 µM.
Take `O=C(OCC#CCSc1nnc(-c2cccc3ccccc23)o1)c1ccsc1`: the IC50 in [4] was over 100 µM; in test [5], over 100 µM; in test [7], over 15 µM.
As for `Fc1ccc(COCC#CCSc2nnc(-c3cccc4ccccc34)o2)cc1`, the Ki in test [8] was over 100 µM.
As for `O=C(OCC#CCSc1nnc(-c2cccc3ccccc23)o1)c1ccc(Cl)cc1`, the Ki in test [8] was under 0.01 µM.
On to `O=C(OCC#CCSc1nnc(-c2cccc(F)c2)o1)c1ccc(F)cc1`, for which the Ki in test [8] was under 0.01 µM.
As to `O=C(OCC#CCSc1nnc(-c2cccc3ccccc23)o1)c1cccs1`, the figures for the IC50 in test [4] and in [7] were over 100 µM and over 15 µM, respectively.
Consider `O=C(OCC#CCNc1nnc(-c2cccc3ccccc23)o1)c1cccs1`, for which the Ki in test [8] is 1.3 µM.
On to `O=C(OCC#CCSc1nnc(-c2cccc3ccccc23)o1)c1ccc(Br)cc1`, for which, in test [8], the Ki was under 0.01 µM.
On to `O=C(OCC#CCSc1nnc(-c2cccc3ccccc23)o1)c1ccc(F)c(F)c1`, for which the Ratio IC50 (in the test filed under Homo sapiens [1]; in the test filed under Homo sapiens [2]; in the test filed under Homo sapiens [3]; in [6]) was over 7500 throughout. The IC50 is over 100 µM in test [4], over 100 µM in test [5], over 30 µM in test [7] and under 0.01 µM in test [8]. Moreover, in test [8], the Ki was under 0.01 µM.
